Results reported in ChEMBL document CHEMBL1130279 (J Med Chem, 1997).

Columns and labels:
Rattus norvegicus = species on record: Rattus norvegicus; test: Compound was evaluated for its ability to inhibit uptake of [3H]-dopamine into rat caudate putamen tissue; assay type: functional
[1] = molecular target: T1, Sodium-dependent dopamine transporter (Rattus norvegicus, UniProt P23977); test: Compound was evaluated for its ability to displace [3H]WIN-35428 from dopamine transporter in rat caudate putamen tissue; assay type: tissue-based
T1 sequence (P23977 whole entry): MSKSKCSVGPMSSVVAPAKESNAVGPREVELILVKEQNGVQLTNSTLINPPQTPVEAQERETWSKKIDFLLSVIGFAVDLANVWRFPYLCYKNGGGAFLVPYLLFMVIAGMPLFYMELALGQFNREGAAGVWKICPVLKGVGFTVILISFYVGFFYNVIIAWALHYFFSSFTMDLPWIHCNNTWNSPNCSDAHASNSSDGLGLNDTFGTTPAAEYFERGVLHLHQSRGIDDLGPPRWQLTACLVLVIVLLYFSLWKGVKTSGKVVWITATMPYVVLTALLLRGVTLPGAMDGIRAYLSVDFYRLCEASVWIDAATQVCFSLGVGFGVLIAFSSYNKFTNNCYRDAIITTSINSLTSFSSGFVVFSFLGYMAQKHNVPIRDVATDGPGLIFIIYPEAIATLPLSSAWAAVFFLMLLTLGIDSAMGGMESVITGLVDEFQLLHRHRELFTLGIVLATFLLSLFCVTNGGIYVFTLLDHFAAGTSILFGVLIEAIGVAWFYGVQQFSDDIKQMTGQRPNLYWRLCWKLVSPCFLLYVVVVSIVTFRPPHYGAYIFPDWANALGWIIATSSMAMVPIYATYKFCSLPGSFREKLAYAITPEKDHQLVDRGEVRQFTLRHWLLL

[2] = molecular target: T1, Sodium-dependent dopamine transporter; test: Displacement of [3H]WIN-35428 from dopamine transporter in rat caudate putamen tissue; assay type: tissue-based
Method in brief: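 Compounds were tested as oxalate salts unless noted; some were hydrochloride or fumarate. Values are mean ± SEM of three experiments, each run in triplicate.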

[3] = Rattus norvegicus, Caudate-putamen

Compound | Ki [2] | further results
COC(=O)CC1C(Cc2ccccc2)CC2CCC1N2C (stereo in doubt; 20a) |  | IC50 (Rattus norvegicus): 457 nM
COC(=O)[C@@H]1C2CC[C@H](C[C@@H]1c1ccccc1)N2C |  | IC50 [1]: 314 nM; IC50 (Rattus norvegicus; [3]): 373 nM
COC(=O)CC1C(Cc2ccccc2)CC2CCC1N2C (stereo unspecified) | 0.033 µM | IC50 (Rattus norvegicus): 161 nM
COC(=O)C[C@H]1C2C[C@@H](C)C(C[C@@H]1Cc1ccccc1)N2C (stereo in doubt; 22b) | 0.294 µM | IC50 (Rattus norvegicus): 532 nM
COC(=O)C[C@@H]1C2C[C@@H](Cc3ccccc3)C(C[C@@H]1Cc1ccccc1)N2C (stereo partly specified) | 3.08 µM | 
CCCC1CC2C(CC(=O)OC)C(Cc3ccccc3)CC1N2C (stereo in doubt; 21d) | 5.85 µM | 
COC(=O)CC1C(Cc2ccccc2)CC2C(Cc3ccccc3)CC1N2C (stereo unspecified) | 3.08 µM | 
CCCC1CC2C(CC(=O)OC)C(Cc3ccccc3)CC1N2C (stereo in doubt; 22d) | 57.3 µM | 
COC(=O)C[C@H]1C2C[C@@H](Cc3ccccc3)C(C[C@@H]1Cc1ccccc1)N2C (stereo partly specified) | 7.59 µM | 
COC(=O)C[C@@H]1C2C[C@H](C)C(C[C@@H]1Cc1ccccc1)N2C (stereo partly specified) | 0.211 µM | 
CCC1CC2C(CC(=O)OC)C(Cc3ccccc3)CC1N2C (stereo in doubt; 21c) | 3.11 µM | 
COC(=O)C[C@H]1C2C[C@@H](C)C(C[C@@H]1Cc1ccccc1)N2C (stereo in doubt; 21b) | 0.057 µM | IC50 (Rattus norvegicus): 107 nM
CCCC[C@@H]1CC2[C@@H](CC(=O)OC)[C@@H](Cc3ccccc3)CC1N2C (stereo in doubt; 19e) | 8.58 µM | 
COC(=O)CC1=C(Cc2ccccc2)CC2C(Cc3ccccc3)CC1N2C (stereo unspecified) | 4.83 µM | 
CC[C@@H]1CC2[C@@H](CC(=O)OC)[C@@H](Cc3ccccc3)CC1N2C (stereo in doubt; 20c) | 1.15 µM | 
COC(=O)C[C@@H]1C2CCC(C[C@@H]1Cc1ccccc1)N2C (stereo partly specified) |  | IC50 (Rattus norvegicus; [3]): 94 nM
CCC1CC2C(CC(=O)OC)C(Cc3ccccc3)CC1N2C (stereo in doubt; 22c) | 6.21 µM | 
CCCC[C@@H]1CC2[C@@H](CC(=O)OC)[C@@H](Cc3ccccc3)CC1N2C (stereo in doubt; 20e) | 19.7 µM | 
CC[C@@H]1CC2[C@@H](CC(=O)OC)[C@@H](Cc3ccccc3)CC1N2C (stereo in doubt; 19c) | 0.307 µM | 
COC(=O)CC1C(Cc2ccccc2)CC2CCC1N2C (single isomer, unassigned; (+)) | 0.06 µM | IC50 (Rattus norvegicus): 208 nM
CCC[C@H]1CC2[C@@H](CC(=O)OC)[C@@H](Cc3ccccc3)CC1N2C (stereo in doubt; 20d) | 7.24 µM | 
